Reference: the array DNA melting data of Ke et al. (doi:10.1101/2024.01.08.574731)

What was measured:
[1] = melting temperature; fluorescence melt of hairpins on a sequencing array, two-state fit, raised by 9.35 °C to match UV melts; conditions: sodium 0.088 M
In short: (§1)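 With Cy3 and quencher oligos annealed, library hairpins on a sequenced MiSeq flow cell were imaged for Cy3 fluorescence in 50 mM Na-HEPES pH 8.0, 25 mM NaCl, in 2.5 °C steps up to 60 °C. Melting temperature and folding enthalpy were derived from bootstrapped two-state fits of signals normalised to pre-quench Cy3 and to control constructs. Four replicates were combined by inverse variance, with fitted temperatures raised by 9.35 °C to match UV melts.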

[2] = folding enthalpy; higher = less favourable; fluorescence melt of hairpins on a sequencing array, two-state fit; conditions: sodium 0.088 M
In short: as §1

Row | Sequence | Tm [1] [°C] | folding enthalpy [2] [kcal/mol]
1 | GATCTCTCGTGAGATC ((((((....)))))) | 52.5 | -40
2 | GTCTTGGGAAACCAAGAC (((((((....))))))) | 62.1 | -46.4
3 | GTTGACGAAAGTCATAAC ((((((....)))..))) | 33.5 | -12.9
4 | GAGATTCCGAAAGGACTC (((..(((....)))))) | 30.5 | -12.2
5 | GGAGCGGGAAACCACTCC ((((.((....)).)))) | 49.2 | -34.7
6 | GCCAGCCGAAAGGCCGGC (((.(((....))).))) | 68.4 | -27.4
7 | GCTTACGAAAGTATTAGC ((((((....)))..))) | 33.5 | -23.9
8 | TGAGTGAAAACTCA (((((....))))) | 42.4 | -18.3
9 | GATCTGCGATCAGATC ((((((....)))))) | 47.1 | -33.9
10 | GTATACCGAAAGGTGTAC (((.(((....))).))) | 51.6 | -27.6
11 | GTAGTCGGAAACGACCAC ((.((((....)))).)) | 37.4 | -14.5
12 | GATCGCCGTCGCGATC ((((((....)))))) | 66.6 | -36.5
13 | GATCCACGAAAGTGATC (((.(((....)))))) | 41.3 | -21.4
14 | GATTCGCGAAAGCGATC (((.(((....)))))) | 44.5 | -11.6
15 | GTATTCCGAAAGGATTAC (((.(((....))).))) | 43.5 | -28.2
16 | GACTAAGGAAACTTAGCC (.(((((....))))).) | 31.3 | -20.4
17 | GTATTCGGAAACGGATAC ((((.((....)).)))) | 45.1 | -33.2
18 | GGCACCGAAAGGTCTGCC ((((((....)))..))) | 48.4 | -22.2
19 | CGGTCACGGAAACGTCCG (((..(((....)))))) | 38.7 | -10.3
20 | GATCCTTACCAGGATC ((((((....)))))) | 52.1 | -33.6
21 | CGAACGGAAACGTGATCG ((((((....)))..))) | 28.6 | -19.6
22 | GATGGTGGAAACACCGTC ((.((((....)))).)) | 53.6 | -23.7
23 | GATCCGAACCCGGATC ((((((....)))))) | 54.8 | -38.9

Row | Sequence | Tm [1] [°C] | folding enthalpy [2] [kcal/mol]
24 | GTGGTTGGAAACAACCGC (.(((((....))))).) | 55.7 | -31
25 | GCGTTGCACGC ((((...)))) | 59.4 | -23
26 | GACCGCGAAAGCGTGTC ((((((....))).))) | 63.5 | -21.2
27 | GATAGCGAAAGCTTCATC ((((((....)))..))) | 28.3 | -12
28 | GTAGCCGAAAGGCGCTAC ((((((....)))..))) | 42.8 | -9.33
29 | GACCCCGGAAACGAGGTC ((((.((....)).)))) | 48 | -36.9
30 | GTCACGCCGAAAGGCGAC (((..(((....)))))) | 32.1 | -6.44
31 | GCAAACGAAAGTTGTGC ((((((....))).))) | 43.4 | -22.6
32 | GATCGTGCTTACGATC ((((((....)))))) | 56.4 | -38.4
33 | GGGCTGGGAAACCAGCTC (.(((((....))))).) | 58.7 | -26.6
34 | GTTGTCGAAAGACTAAAC ((((((....)))..))) | 29.5 | -13.6
35 | GTAGGCGAAAGCCCTTAC ((((((....)))..))) | 37.9 | -9.27
36 | GGAATCGAAAGATCTTCC ((((((....)))..))) | 30.6 | -20.9
37 | GGTTGCGGAAACGCAGTC (..((((....))))..) | 36.1 | -12.8
38 | GTGTCGCCGAAAGGCCAC (((..(((....)))))) | 44.4 | -15
39 | GGGAATGGAAACATTTCC ((.((((....)))).)) | 45.1 | -32
40 | GTTTTACGAAAGTAGAAC (((.(((....))).))) | 41.2 | -29.2
41 | GCAATCGAAAGATCGTGC ((((((....)))..))) | 28 | -16.1
42 | GGAACGCGAAAGCGCTCC (((.(((....))).))) | 55.8 | -28.2
43 | CGTATCCGGAAACGGACG (((..(((....)))))) | 32.5 | -13.8
44 | GTATACGAAAGTACTAC ((((((....))).))) | 27.6 | -13.1
45 | GATGGCGAAAGCCTAATC ((((((....)))..))) | 32 | -9.84
46 | GGAATACGAAAGTAATCC (((.(((....))).))) | 40.1 | -28.8

Row | Sequence | Tm [1] [°C] | folding enthalpy [2] [kcal/mol]
47 | GCGTATGGACGC ((((....)))) | 51.4 | -21
48 | GAAATCGGAAACGATTCC (.(((((....))))).) | 37.1 | -16.6
49 | GTCGGCGAAAGCCCGGAC ((((((....)))..))) | 42.4 | -14.2
50 | GATCTGAGTGCAGATC ((((((....)))))) | 49.2 | -31.1
51 | GCTTTTGAAAAAAAGC ((((((....)))))) | 50.4 | -30.5
52 | GCTCTGCGAAAGCATCGC ((..(((....)))..)) | 35.4 | -16.3
53 | GGCAACGGAAACATTGCC (((((.(....).))))) | 45.1 | -31.6
54 | GATCACAACAGTGATC ((((((....)))))) | 58.7 | -41.7
55 | GATCGTGAACACGATC ((((((....)))))) | 63.6 | -34.5
56 | GAACGAGCGAAAGCTTTC (((..(((....)))))) | 23.9 | -8.11
57 | GAGGAAACGAAAGTTCTC (((..(((....)))))) | 24.6 | -13.3
58 | GATCTGAATACAGATC ((((((....)))))) | 47.7 | -39.7
59 | GATCACGTGTGTGATC ((((((....)))))) | 58.9 | -37.3
60 | GCCTATCGAAAGATTGGC (((.(((....))).))) | 53.4 | -35.2
61 | GGCAATGAAAATTGCC ((((((....)))))) | 61.4 | -37.5
62 | GATGCCCGAAAGGGAATC (((.(((....))).))) | 53.9 | -37.9
63 | GATCGATTGTTCGATC ((((((....)))))) | 53.1 | -37.4
64 | GAATAGGGAAACCTATCC (.(((((....))))).) | 26.4 | -15.5
65 | GATCATGCACATGATC ((((((....)))))) | 56.3 | -41.5
66 | GCGACAGGAAACTGCCAC (.(.(((....))).).) | 20.6 | -9.04
67 | GCATTCCGAAAGGAGTGC (((.(((....))).))) | 58.4 | -40
68 | GTATTTGGAAACAAATAC (((((((....))))))) | 50.5 | -44.3
69 | GCTCCGCGAAAGCGAAGC (((.(((....))).))) | 56.4 | -29

Row | Sequence | Tm [1] [°C] | folding enthalpy [2] [kcal/mol]
70 | GCATGCGGAAACGCACAC (..((((....))))..) | 27.7 | -9.47
71 | GCCTACGAAAGTATGGC ((((((....))).))) | 52.3 | -24.6
72 | GATCAATGAATTGATC ((((((....)))))) | 46.3 | -34.6
73 | GCCTTGCGAAAGCGGGGC (((..((....))..))) | 65.2 | -33.2
74 | GGTCAAGCGAAAGCTACC (((..(((....)))))) | 34.8 | -17.8
75 | GATCCTCTTAAGGATC ((((((....)))))) | 52.9 | -42.5
76 | CCTCTGAAAAGAGG (((((....))))) | 48.7 | -20.4
77 | GCTTGACGAAAGTCCAGC (((.(((....))).))) | 49.9 | -26.6
78 | GGTTTACGAAAGTATACC (((.(((....))).))) | 45.5 | -39.3
79 | GGACCTGGAAACGGGTTC (.(((.(....).))).) | 38.6 | -26.6
80 | GCCTGGCGAAAGCCACGC ((.((((....)))).)) | 49 | -16.9
81 | GATCATCCTAATGATC ((((((....)))))) | 49 | -35
82 | GATCTGGAATCAGATC ((((((....)))))) | 54.3 | -40.5
83 | GCCTCGCGAAAGCGGAGC ((..(((....)))..)) | 50.9 | -13.7
84 | GTTTCGGGAAACTGGAAC (((.(.(....).).))) | 39.8 | -13.5
85 | GTCATGGGAAACCATGAC (((((((....))))))) | 60.7 | -44.5
86 | GTGGACGAAAGTCTCAC ((((((....))).))) | 46.6 | -20.1
87 | GATCTCAAGGGAGATC ((((((....)))))) | 50.8 | -28.6
88 | GATCCGGGTTCGGATC ((((((....)))))) | 58.5 | -44.7
89 | GCACCGCGAAAGCTGTGC ((((.((....)).)))) | 66.2 | -32.1
90 | AGGTGGAAACACCT (((((....))))) | 52.6 | -19.2
91 | GATGCACCGAAAGGTATC (((..(((....)))))) | 29 | -9.42
92 | GTACGCCGAAAGGCATAC (((.(((....))).))) | 44.7 | -16.4
